Experimental data pooled from the literature.
Each line is one published result; the experiments were not run side by side.
Read-out: metabolic stability

Cc1cc(C)nc(Nc2ncc(C(=O)NCCc3c(C)[nH]c4ccccc34)cn2)c1 — half-life (human, liver microsomes; 1 µM): 28 min
O=C(c1cc(-n2sc3ncccc3c2=O)ccc1Cl)N1CCOCC1 — half-life (human, liver microsomes): > 120 min
CN(C)CCc1c[nH]c2ccccc12 — half-life (human, hepatocytes; 0.6 µM): 98.9 min
C[C@]12CC[C@H]3[C@@H](CCC4=CC(=O)CC[C@@]43C)[C@@H]1CC[C@@H]2O — half-life (human, liver microsomes; 1 µM): 14.9 min
O=c1c2ccccc2sn1Cc1ccc(Cl)cc1 — half-life (human, liver microsomes): 300 min
C=C1NC(=O)[C@H](C)N(O)C(=O)[C@H]([C@@H](O)C(N)=O)N(C)C(=O)[C@H](C)OC(=O)[C@@H]2C[C@H](C)CN2C1=O — half-life (human, liver microsomes): > 120 min
CCCCCn1cc(C(=O)Nc2cccc3ccccc23)c2ccccc21 — half-life (male human, liver microsomes; 1 µM, pH 7.4): 2.3 min
Cc1cnc(Nc2ccc(C(=O)NC3CCN(C(=O)COCCOCCOCC(=O)N4CCC(NC(=O)c5ccc(Nc6ncc(C)c(Nc7ccc(Cl)c(NS(=O)(=O)C(C)(C)C)c7)n6)cc5F)CC4)CC3)c(F)c2)nc1Nc1ccc(Cl)c(NS(=O)(=O)C(C)(C)C)c1 — half-life (human, liver microsomes): 3.6 min
CCCCCCCCCCCCCCCCCCCCOP(=O)(O)CO[C@H](C)Cn1cnc2c(N)ncnc21.N — half-life (human, liver microsomes; 3 µM, 30 min, pH 7.4): 49 min
C#Cc1ccc2c(c1)C(c1ccccn1)=NCc1c(-c3cnco3)ncn1-2 — half-life (human, liver microsomes): 1500 min
CC(C)NCC(O)COc1cccc2ccccc12 (stereo not shown) — half-life (human, liver microsomes; 2 µM): > 40 min
N=c1c2c(-c3ccccc3)c(-c3ccccc3)n(Cc3ccccc3)c2ncn1[C@H]1CC[C@H](O)CC1 — half-life (human, liver S9; 1 µM): > 120 min
Cc1nc2c(=O)n(C)c(=O)nc-2n(C)n1 — half-life (human, liver microsomes): > 186 min
CCCCCn1nc(C(=O)Nc2cccc3ccccc23)c2ccccc21 — half-life (male human, liver microsomes; 1 µM, pH 7.4): 1.7 min
NCCc1c[nH]c2ccc(O)cc12 — half-life (human, hepatocytes; 5 µM): 33 min
CN1CCCCC1Cn1cc(C(=O)c2cc([N+](=O)[O-])ccc2I)c2ccccc21 (racemic) — half-life (human, liver microsomes): 5.9 min
